Experimental data taken from ChEMBL document CHEMBL1127320, “Dual-action cephalosporins incorporating a 3'-tertiary-amine-linked quinolone” (J Med Chem, 1994).
≈ marks a conversion by molar mass, not a printed value.

Assays:
Citrobacter freundii = experiment: In vitro minimum inhibitory concentration was measured against Citrobacter freundii BS-16 (beta lactamase producer) strain.; format: functional
Outline: (§1)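 MICs were determined by agar dilution with 2-fold dilutions giving final 128–0.0156 µg/mL, extended to 0.000977 µg/mL where needed. Streptococci were tested on brain heart infusion agar plus 20 units/mL catalase, Proteus on Mueller-Hinton with 3% agar, and others on Mueller-Hinton agar. Inocula were 100-fold-diluted overnight cultures, about 3 × 10^4 CFU/spot, read after overnight incubation at 36 °C.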

Escherichia coli [1] = experiment: In vitro minimum inhibitory concentration was measured against Escherichia coli 257 strain.; format: functional
Outline: (§2)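 Streptococci were tested on brain heart infusion agar plus 20 units/mL catalase, Proteus on Mueller-Hinton with 3% agar, and others on Mueller-Hinton agar. Inocula were 100-fold-diluted overnight cultures, about 3 × 10^4 CFU/spot, read after overnight incubation at 36 °C.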

Escherichia coli [2] = experiment: In vitro minimum inhibitory concentration was measured against Escherichia coli ATCC 25922 strain.; format: functional; outline: as §2
Escherichia coli [3] = experiment: In vitro minimum inhibitory concentration was measured against Escherichia coli TEM-1 (Beta lactamase producer) strain.; format: functional; outline: as §2
Enterococcus faecalis = experiment: In vitro minimum inhibitory concentration was measured against Enterococcus faecalis ATCC 29212 strain.; format: functional; outline: as §2
Enterobacter cloacae [4] = experiment: In vitro minimum inhibitory concentration was measured against Enterobacter cloacae 5699 strain.; format: functional
Enterobacter cloacae [5] = experiment: In vitro minimum inhibitory concentration was measured against Enterobacter cloacae p99 (beta lactamase producer) strain.; format: functional
Klebsiella pneumoniae = experiment: In vitro minimum inhibitory concentration was measured against Klebsiella pneumoniae A strain.; format: functional; outline: as §2
Micrococcus luteus = experiment: In vitro minimum inhibitory concentration was measured against Micrococcus luteus ATCC 9341 strain.; format: functional; outline: as §2
[6] = target: T1, Penicillin-binding protein 1A (Escherichia coli K-12) (UniProt P02918); experiment: Affinity for penicillin binding protein 1a of Escherichia coli UB1005 (DC0) was evaluated.; set-up: unit not given here
T1 sequence (whole entry): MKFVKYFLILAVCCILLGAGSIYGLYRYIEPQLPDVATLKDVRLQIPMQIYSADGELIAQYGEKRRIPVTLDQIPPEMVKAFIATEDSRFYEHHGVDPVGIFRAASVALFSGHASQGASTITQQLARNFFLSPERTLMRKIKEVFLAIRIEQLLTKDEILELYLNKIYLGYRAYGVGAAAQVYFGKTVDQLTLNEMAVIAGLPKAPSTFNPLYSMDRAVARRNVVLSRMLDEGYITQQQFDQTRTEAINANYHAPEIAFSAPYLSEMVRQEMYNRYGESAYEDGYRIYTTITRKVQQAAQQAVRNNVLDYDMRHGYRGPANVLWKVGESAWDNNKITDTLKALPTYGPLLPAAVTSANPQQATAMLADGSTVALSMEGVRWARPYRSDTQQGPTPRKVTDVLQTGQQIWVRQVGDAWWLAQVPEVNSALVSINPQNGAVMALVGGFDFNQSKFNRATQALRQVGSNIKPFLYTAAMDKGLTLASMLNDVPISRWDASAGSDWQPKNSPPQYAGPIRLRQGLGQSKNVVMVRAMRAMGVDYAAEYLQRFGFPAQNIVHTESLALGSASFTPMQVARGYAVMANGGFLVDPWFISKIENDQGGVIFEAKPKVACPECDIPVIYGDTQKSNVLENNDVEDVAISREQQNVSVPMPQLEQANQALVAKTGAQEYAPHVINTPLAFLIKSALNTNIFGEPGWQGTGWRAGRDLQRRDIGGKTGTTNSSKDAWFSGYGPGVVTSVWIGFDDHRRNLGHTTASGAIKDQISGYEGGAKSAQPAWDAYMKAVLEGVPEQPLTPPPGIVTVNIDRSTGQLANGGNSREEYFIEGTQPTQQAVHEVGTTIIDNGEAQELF
Outline: (§3)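 Solubilised membranes from sonicated E. coli UB1005 served as the binding-protein source. Binding was read as inhibition of [14C]penicillin G binding.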

[7] = target: T2, Penicillin-binding protein 1B (Escherichia coli K-12) (UniProt P02919); experiment: Affinity for penicillin binding protein 1b of Escherichia coli UB1005 (DC0) was evaluated.; set-up: unit not given here; outline: as §3
T2 sequence (whole entry): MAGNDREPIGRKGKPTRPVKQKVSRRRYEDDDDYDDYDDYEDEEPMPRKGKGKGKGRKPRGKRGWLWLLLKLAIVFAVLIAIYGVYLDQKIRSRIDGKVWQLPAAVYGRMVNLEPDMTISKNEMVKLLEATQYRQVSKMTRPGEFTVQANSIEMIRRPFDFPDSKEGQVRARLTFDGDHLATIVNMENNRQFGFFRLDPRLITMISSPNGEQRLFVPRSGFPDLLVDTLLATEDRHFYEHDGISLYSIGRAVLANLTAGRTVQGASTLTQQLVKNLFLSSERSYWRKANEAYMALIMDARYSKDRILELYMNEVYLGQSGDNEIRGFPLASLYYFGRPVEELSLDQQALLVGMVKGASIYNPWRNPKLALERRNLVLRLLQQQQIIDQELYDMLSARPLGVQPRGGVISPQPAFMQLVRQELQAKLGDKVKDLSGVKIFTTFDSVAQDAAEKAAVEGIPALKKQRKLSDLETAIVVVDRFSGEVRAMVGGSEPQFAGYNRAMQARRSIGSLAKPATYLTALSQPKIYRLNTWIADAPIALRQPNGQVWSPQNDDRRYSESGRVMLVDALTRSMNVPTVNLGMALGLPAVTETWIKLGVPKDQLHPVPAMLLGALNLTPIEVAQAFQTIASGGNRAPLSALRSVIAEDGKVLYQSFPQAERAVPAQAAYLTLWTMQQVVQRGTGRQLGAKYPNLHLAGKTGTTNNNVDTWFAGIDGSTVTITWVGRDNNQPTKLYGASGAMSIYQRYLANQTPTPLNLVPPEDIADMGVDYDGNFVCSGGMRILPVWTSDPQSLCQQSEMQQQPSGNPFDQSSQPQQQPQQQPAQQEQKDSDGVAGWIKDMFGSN

[8] = target: T3, Peptidoglycan D,D-transpeptidase MrdA (Escherichia coli K-12) (UniProt P0AD65); experiment: Affinity for penicillin binding protein 2 of Escherichia coli UB1005 (DC0) was evaluated.; set-up: unit not given here; outline: as §3
T3 sequence (whole entry): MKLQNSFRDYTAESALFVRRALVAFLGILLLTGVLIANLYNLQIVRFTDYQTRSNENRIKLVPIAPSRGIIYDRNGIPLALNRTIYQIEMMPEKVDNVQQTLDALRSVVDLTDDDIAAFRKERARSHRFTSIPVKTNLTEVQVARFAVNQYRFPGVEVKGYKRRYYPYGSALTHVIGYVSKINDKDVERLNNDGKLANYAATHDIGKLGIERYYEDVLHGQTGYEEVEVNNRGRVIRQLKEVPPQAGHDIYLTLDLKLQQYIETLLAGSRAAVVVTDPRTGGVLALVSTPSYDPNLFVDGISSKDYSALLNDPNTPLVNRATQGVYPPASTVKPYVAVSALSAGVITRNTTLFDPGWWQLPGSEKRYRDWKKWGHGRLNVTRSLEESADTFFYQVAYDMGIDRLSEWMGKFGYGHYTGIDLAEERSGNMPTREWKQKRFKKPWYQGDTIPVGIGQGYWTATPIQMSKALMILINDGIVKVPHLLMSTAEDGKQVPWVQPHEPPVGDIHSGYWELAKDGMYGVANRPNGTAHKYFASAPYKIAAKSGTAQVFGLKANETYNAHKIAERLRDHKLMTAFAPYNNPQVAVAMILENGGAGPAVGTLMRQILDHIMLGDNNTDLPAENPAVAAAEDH

Proteus mirabilis = experiment: In vitro minimum inhibitory concentration was measured against Proteus mirabilis 90 strain.; format: functional; outline: as §2
Pseudomonas aeruginosa [9] = experiment: In vitro minimum inhibitory concentration was measured against Pseudomonas aeruginosa 18S/H strain.; format: functional; outline: as §2
Pseudomonas aeruginosa [10] = experiment: In vitro minimum inhibitory concentration was measured against Pseudomonas aeruginosa 8780 strain.; format: functional; outline: as §2
Proteus vulgaris = experiment: In vitro minimum inhibitory concentration was measured against Proteus vulgaris 1028BC (beta lactamase producer) strain.; format: functional; outline: as §2
Serratia marcescens = experiment: In vitro minimum inhibitory concentration was measured against Serratia marcescens 1071(beta lactamase producer) strain.; format: functional; outline: as §2
Staphylococcus aureus [11] = experiment: In vitro minimum inhibitory concentration was measured against Staphylococcus aureus 67-0 (Methicillin resistant) strain.; format: functional
Staphylococcus aureus [12] = experiment: In vitro minimum inhibitory concentration was measured against Staphylococcus aureus 753 (Methicillin resistant) strain.; format: functional
Staphylococcus aureus [13] = experiment: In vitro minimum inhibitory concentration was measured against Staphylococcus aureus smith strain.; format: functional
Streptococcus pneumoniae = experiment: In vitro minimum inhibitory concentration was measured against Streptococcus pneumoniae 6301 strain; format: functional; outline: as §2
Streptococcus pyogenes = experiment: In vitro minimum inhibitory concentration was measured against Streptococcus pyogenes 4 strain.; format: functional; outline: as §2
Escherichia coli [14] = experiment: Minimum inhibitory concentration for DC2, a permeability mutant; outline: as §1
[15] = system: Penicillin-binding protein 3 (Escherichia coli); experiment: Affinity for penicillin binding protein 3 of Escherichia coli UB1005 (DC0) was evaluated.; set-up: unit not given here
[16] = Half life was measured as degradation by HPLC analysis.; format: ADME
Escherichia coli [17] = experiment: Minimum inhibitory concentration against E. coli UB1005 (DC0)

## CO/N=C(\C(=O)N[C@@H]1C(=O)N2C(C(=O)O)=C(CN3CCNCC3)CS[C@H]12)c1csc(N)n1
Citrobacter freundii
  MIC: 128 µg/mL (≈ 266 µM)
Escherichia coli [1]
  MIC: 0.25 µg/mL (≈ 0.519 µM)
Escherichia coli [2]
  MIC: 0.25 µg/mL (≈ 0.519 µM)
Escherichia coli [3]
  MIC: 0.5 µg/mL (≈ 1.04 µM)
Enterococcus faecalis
  MIC: 4 µg/mL (≈ 8.31 µM)
Enterobacter cloacae [4]
  MIC: 0.5 µg/mL (≈ 1.04 µM)
Enterobacter cloacae [5]
  MIC: 128 µg/mL (≈ 266 µM)
Klebsiella pneumoniae
  MIC: 0.125 µg/mL (≈ 0.26 µM)
Micrococcus luteus
  MIC: 0.25 µg/mL (≈ 0.519 µM)
[6]
  Binding affinity: > 100
[7]
  Binding affinity: 100
[8]
  Binding affinity: > 100
Proteus mirabilis
  MIC: 0.5 µg/mL (≈ 1.04 µM)
Pseudomonas aeruginosa [9]
  MIC: > 128 µg/mL
Pseudomonas aeruginosa [10]
  MIC: 64 µg/mL (≈ 133 µM)
Proteus vulgaris
  MIC: > 128 µg/mL
Serratia marcescens
  MIC: 8 µg/mL (≈ 16.6 µM)
Staphylococcus aureus [11]
  MIC: > 128 µg/mL
Staphylococcus aureus [12]
  MIC: > 128 µg/mL
Staphylococcus aureus [13]
  MIC: 4 µg/mL (≈ 8.31 µM)
Streptococcus pneumoniae
  MIC: 0.063 µg/mL (≈ 0.131 µM)
Streptococcus pyogenes
  MIC: 0.031 µg/mL (≈ 0.0644 µM)
Escherichia coli [14]
  MIC: 0.25 µg/mL (≈ 0.519 µM)
[15]
  Binding affinity: 100

## O=C(O)C1=C(CN2CCN(c3cc4c(cc3F)c(=O)c(C(=O)O)cn4C3CC3)CC2)CS[C@@H]2[C@H](NC(=O)C(C(=O)O)c3ccccc3)C(=O)N12 (some centres undefined)
[16]
  half-life: 228 h
Citrobacter freundii
  MIC: 0.063 µg/mL (≈ 0.0893 µM)
Enterococcus faecalis
  MIC: 32 µg/mL (≈ 45.3 µM)
Enterobacter cloacae [5]
  MIC: 0.063 µg/mL (≈ 0.0893 µM)
[6]
  Binding affinity: > 100
[7]
  Binding affinity: > 100
[8]
  Binding affinity: > 100
Escherichia coli [14]
  MIC: 2 µg/mL (≈ 2.83 µM)
Escherichia coli [17]
  MIC: 4 µg/mL (≈ 5.67 µM)
[15]
  Binding affinity: 100
